Shown are actives, neighbours in structure and some others; about 1.9% of the full set was active somewhere.
RAD52 inh = blocks human RAD52 DNA annealing; P43351; recombinant RAD52 DNA annealing, FRET fluorescence; inhibition, % at 18.7 µM; 360,000 tested, 0.46% active; AID 651710;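 active = every replicate showing at least 50% inhibition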
PglD DTNB = PglD (C. jejuni) enzyme inhibition; purified PglD enzyme, DTNB colorimetric CoA detection; inhibition, % at 12.5 µM; 360,000 tested, 0.098% active; AID 602405; in the data active = inhibition above about 16%, passing the limit was not always enough
RAD54 inh = blocks human RAD54 Holliday junction branch migration; Q92698; FAM/BHQ fluorescence; inhibition, % at 10.4 µM; 360,000 tested, 0.14% active;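 active = mean normalized replicate activity at least 40 and at least half of replicates scoring 40 or more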;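 note: inhibitors cause a drop in the FAM fluorescence signal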
Target sequence (Q92698 whole entry, looked up): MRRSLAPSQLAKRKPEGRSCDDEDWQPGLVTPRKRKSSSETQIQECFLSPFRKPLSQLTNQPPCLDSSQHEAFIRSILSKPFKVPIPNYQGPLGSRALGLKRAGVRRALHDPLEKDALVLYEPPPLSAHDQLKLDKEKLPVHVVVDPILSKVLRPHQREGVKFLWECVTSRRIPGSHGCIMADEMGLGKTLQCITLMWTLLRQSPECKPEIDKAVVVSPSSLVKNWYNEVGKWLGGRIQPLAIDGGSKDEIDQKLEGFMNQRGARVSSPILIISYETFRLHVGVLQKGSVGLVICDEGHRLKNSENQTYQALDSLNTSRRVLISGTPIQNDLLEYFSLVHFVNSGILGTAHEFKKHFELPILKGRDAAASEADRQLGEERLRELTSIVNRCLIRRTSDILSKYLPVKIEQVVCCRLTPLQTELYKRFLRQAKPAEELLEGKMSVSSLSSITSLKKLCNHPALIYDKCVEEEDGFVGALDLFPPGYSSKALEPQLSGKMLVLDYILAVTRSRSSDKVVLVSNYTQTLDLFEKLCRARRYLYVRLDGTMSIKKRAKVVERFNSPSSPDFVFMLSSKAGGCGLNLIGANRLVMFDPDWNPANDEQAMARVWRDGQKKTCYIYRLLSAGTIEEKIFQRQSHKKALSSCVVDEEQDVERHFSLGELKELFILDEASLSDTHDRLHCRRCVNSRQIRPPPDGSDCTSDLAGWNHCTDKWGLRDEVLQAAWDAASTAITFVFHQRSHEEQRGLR
Cneo AK release = Cryptococcus neoformans lysis via adenylate kinase release | 360,000 tested, 0.2% active | AID 651654 | lysis activity, % at 15 µM | C. neoformans lysis, adenylate kinase release luminescence, 4 h; normalised: neutral wells 0, clomiphene wells 100;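 active = mean lysis activity across replicates of at least 80%, whatever share of replicates individually reach that level; inactive = mean lysis activity below 80%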
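Material: C. neoformans cells | Amount: Yeast cell density of 5 × 10^6 cells/mL | Medium: Fresh YPD growth medium | Dosing: Single dose | Times: Static 4 h at 37 °C with compound, 1 h detection | Detection: AK luminescence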
rRNA inh HTS = inhibitors of bacterial rRNA selective over humanized ribosomes; GFP signal change (wild-type ribosome), % (concentration not given with the values); E. coli WT GFP vs humanized-ribosome RFP mutants, fluorescence, 24 h; stronger effect = lower value; DMSO median 0, no signal -100; 350,000 tested, 1.6% active;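 active = significant combined selectivity score with lowered wild-type GFP, culture density cut under 30%, mutant RFP and density less affected; inactive = any of these conditions unmet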
Each line names hits and unclear results; the compound was inactive in the other large screens.

CC(C)NC(=O)N(C)C[C@@H]1OCCCC[C@@H](C)Oc2ccc(NC(=O)CCCN(C)C)cc2C(=O)N([C@H](C)CO)C[C@H]1C	none
CN(Cc1ccon1)C(=O)c1ccc2nc(Cc3cccc(Cl)c3)oc2c1	none
C[C@H]1CN(C)C(=O)Cc2cc(N)ccc2O[C@@H]1CN(C)C(=O)OC(C)(C)C	none (no result: RAD52 inh, PglD DTNB, RAD54 inh, Cneo AK release)
CCN1C(=O)C(CC(=O)Nc2ccc(OC)cc2)N(CCCN2CCN(c3ccc(OC)cc3)CC2)C1=S (stereo not given)	rRNA inh HTS -19.8
CC(C)c1cn([C@H]2C[C@@H]3O[C@@H](CO)CC[C@@H]3O[C@@H]2CCc2ccc(C#CC3(O)CCCC3)cc2)nn1	none (no result: PglD DTNB, RAD54 inh, Cneo AK release, rRNA inh HTS)
CN(CC(=O)NC(=O)NCc1ccccc1)Cc1cccc(Cl)c1Cl	rRNA inh HTS -37.6
Cc1ccccc1CN1CCc2c(OCC(=O)N3CCCCC3)cccc2C1=O	rRNA inh HTS -25.3 (no result: PglD DTNB, RAD54 inh, Cneo AK release)
CCOc1ccc(NC(=O)CCN2CCN(c3ccccc3)CC2)cc1	none (no result: RAD52 inh, rRNA inh HTS)
Cc1cc(C)[n+]2[nH]c(N)c(N=Nc3ccccc3)c2n1	rRNA inh HTS -28 (no result: PglD DTNB, RAD54 inh, Cneo AK release)
COc1ccc(C2c3ccsc3CCN2C(=O)C(C)(C)C)cc1 (stereo not given)	rRNA inh HTS -47 (no result: PglD DTNB, RAD54 inh, Cneo AK release)
CN(C)c1ccc2c(c1)[C@@H]1C[C@@H](CC(=O)NCCN3CCCCC3)O[C@H](CO)[C@@H]1O2	RAD54 inh 55
C[C@@H]1CN([C@@H](C)CO)C(=O)c2cc(/C=C/c3ccccc3)cnc2O[C@@H]1CN(C)S(C)(=O)=O	Cneo AK release 83
COc1ccc(-c2nc(CN3CCN(Cc4cccc(Cl)c4)CC3)c(C)o2)cc1	rRNA inh HTS -33
CCC(=O)N1[C@H](CN(C)C(C)=O)[C@@H](c2ccc(C3=CCCCC3)cc2)[C@@H]1CO	Cneo AK release 111 (no result: RAD52 inh)
CCOC(=O)c1nc(C)sc1-c1ccnn1S(=O)(=O)c1ccc(Cl)cc1Cl	rRNA inh HTS -28.8 (no result: PglD DTNB, RAD54 inh, Cneo AK release)
CC1CCCN(Cc2c(C(=O)N3CCc4ccccc4C3)nc3ccc(Cl)cn23)C1 (stereo not given)	rRNA inh HTS -25 (no result: PglD DTNB)
COCCCNC(=O)c1cc2c(-c3cccc(OC)c3)nn(C)c2s1	none
CO[C@@H]1CN(C)C(=O)c2cc(NC(=O)c3cc(C)on3)ccc2OC[C@@H](C)N(C(=O)C2CC2)C[C@H]1C	none
CCC(=O)Nc1ccc2c(c1)C(=O)N(C)C[C@@H](OC)[C@H](C)CN[C@@H](C)CO2	Cneo AK release 102.3
COc1cc2nc(N(CCCN(C)C)C(=O)c3ccc(S(=O)(=O)N4CCc5ccccc5C4)cc3)sc2cc1OC	none
CCCCCCCCCCCCCCCC[n+]1ccc(/C=N/O)cc1	RAD52 inh 88, rRNA inh HTS -37 (no result: PglD DTNB, RAD54 inh, Cneo AK release)
c1ccc(Cn2c(-c3ccccc3)c[n+]3c2SCCC3)cc1	rRNA inh HTS -45
Cc1cc(=O)[nH]c(N/N=C/CCc2ccccc2)n1	rRNA inh HTS -27 (no result: PglD DTNB, RAD54 inh, Cneo AK release)
O=C(Nc1cccc(F)c1)N1CC(=O)N2[C@H](CO)[C@H](c3ccc(-c4ccc(F)cc4)cc3)[C@@H]2C1	none (no result: PglD DTNB, RAD54 inh, Cneo AK release)
COc1ccc(/C=C/C(=O)N2CCN(c3ccccn3)CC2)cc1	rRNA inh HTS -22.6
CCOc1ccc(OCCCC(=O)N2CCN(S(=O)(=O)c3ccccc3C#N)CC2)cc1	none
COc1ccc2c3c(n(C)c2c1)[C@H](CO)N(Cc1ccc2c(c1)OCO2)CC31CN(C)C1	none (no result: RAD52 inh, PglD DTNB, RAD54 inh, Cneo AK release)
C[C@H](O)C#Cc1ccc([C@H]2[C@H](CO)N3CCCCN(CC4CCOCC4)C[C@@H]23)cc1	Cneo AK release 98
COc1ccc(NC(=O)Nc2ccc3c(c2)C(=O)N([C@H](C)CO)C[C@@H](C)[C@H](CN(C)C(=O)NC2CCCCC2)OCCCC[C@H](C)O3)cc1	none
CCNC[C@@H]1[C@@H](c2ccc(-c3ccc(F)cc3)cc2)[C@H](CO)N1S(C)(=O)=O	none (no result: RAD52 inh, PglD DTNB, RAD54 inh, Cneo AK release)
COc1cccc(NC(=O)N2CC3(C2)[C@@H](c2ccccc2)[C@@H](CO)N3C(=O)C2CCCC2)c1	none (no result: PglD DTNB, RAD54 inh, Cneo AK release)
O=C(NCc1cccnc1)C(=O)Nc1nc(C23CC4CC(CC(C4)C2)C3)cs1	rRNA inh HTS -27
COCCNC(=O)C[C@@H]1C[C@@H]2c3cc(NC(=O)C4CCC4)ccc3O[C@@H]2[C@@H](CO)O1	none
COc1ccc2c3c(n(C)c2c1)[C@H](CO)N(C)CC31CN(S(=O)(=O)c2cn(C)cn2)C1	none (no result: PglD DTNB, RAD54 inh, Cneo AK release)
O=C(C[C@@H]1CC[C@H]2[C@@H](COC[C@@H](O)CN2C(=O)c2ccncc2)O1)NCc1cccc(F)c1	none (no result: RAD52 inh)
Cc1cccc(OCCC(=O)N(C)CC(=O)Nc2cccc3ccccc23)c1	rRNA inh HTS -20
COc1cccc2cc(/C(=N/O)c3ccc(Br)cc3)oc12	none (no result: PglD DTNB, RAD54 inh, Cneo AK release)

Screens from PubChem.
